The source made the active and inactive calls.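 Rule for the calls, unless noted: active = viability at or below 10% of carrier control in both of two separate runs; inconclusive = viability at or below 10% in only one of the two runs; inactive = the rest.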
What was measured:
[1] = Her2 expression decrease, cell viability multiplex – SKBR3 breast tumor cells, AlphaScreen, ATP viability, primary screen (AID 461;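 active = Her2 level under about 52% in both replicate screens, with viability over 70% of control, limit read from the data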;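 for Her2 level: lower value means less Her2 protein in the cells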;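 for viability: percent of carrier control wells set as 100% viability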); details: SKBR3 Her2 protein level, 18-24 h, measured here: SKBR3 viability, ATP luminescence, at 10 µM
[2] = target: Receptor tyrosine-protein kinase erbB-2 (Homo sapiens) (UniProt P04626); experiment: as above; details: 18-24 h, at 10 µM, stronger effect = lower value
Receptor tyrosine-protein kinase erbB-2 (Homo sapiens), sequence (P04626 whole entry, looked up): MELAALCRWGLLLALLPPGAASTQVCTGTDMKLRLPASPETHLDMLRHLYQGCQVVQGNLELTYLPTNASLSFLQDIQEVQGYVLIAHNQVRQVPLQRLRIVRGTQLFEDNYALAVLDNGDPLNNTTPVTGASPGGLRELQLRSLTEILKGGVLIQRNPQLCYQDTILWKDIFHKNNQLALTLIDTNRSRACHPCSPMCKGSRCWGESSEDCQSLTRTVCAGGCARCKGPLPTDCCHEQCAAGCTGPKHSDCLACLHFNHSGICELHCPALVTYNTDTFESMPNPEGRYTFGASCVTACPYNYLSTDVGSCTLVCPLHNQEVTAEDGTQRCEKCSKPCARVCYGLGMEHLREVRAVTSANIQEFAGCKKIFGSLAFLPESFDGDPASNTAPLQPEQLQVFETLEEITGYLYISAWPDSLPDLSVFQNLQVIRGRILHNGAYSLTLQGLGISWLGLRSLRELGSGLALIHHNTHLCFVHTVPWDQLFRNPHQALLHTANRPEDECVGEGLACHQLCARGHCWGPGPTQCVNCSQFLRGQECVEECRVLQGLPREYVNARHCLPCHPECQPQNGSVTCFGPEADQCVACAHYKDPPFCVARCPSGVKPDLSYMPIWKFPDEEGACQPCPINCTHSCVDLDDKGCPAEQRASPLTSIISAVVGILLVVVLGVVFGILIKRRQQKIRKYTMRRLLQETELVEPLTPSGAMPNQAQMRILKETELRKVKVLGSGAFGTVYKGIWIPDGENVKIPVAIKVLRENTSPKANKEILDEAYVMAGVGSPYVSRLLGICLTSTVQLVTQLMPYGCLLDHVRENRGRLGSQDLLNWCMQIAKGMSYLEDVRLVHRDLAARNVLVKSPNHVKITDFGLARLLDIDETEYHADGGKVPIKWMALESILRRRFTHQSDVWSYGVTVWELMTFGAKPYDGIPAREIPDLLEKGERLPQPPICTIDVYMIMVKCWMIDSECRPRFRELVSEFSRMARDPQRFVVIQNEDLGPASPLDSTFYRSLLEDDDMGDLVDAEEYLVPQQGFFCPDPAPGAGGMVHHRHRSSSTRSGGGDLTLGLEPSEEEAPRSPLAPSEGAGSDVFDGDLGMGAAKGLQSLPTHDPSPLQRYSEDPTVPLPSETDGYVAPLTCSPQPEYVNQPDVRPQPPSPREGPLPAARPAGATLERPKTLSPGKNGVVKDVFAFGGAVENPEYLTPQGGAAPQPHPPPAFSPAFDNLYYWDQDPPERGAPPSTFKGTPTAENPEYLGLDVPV

[3] = reduced viability of SK-BR-3 breast cancer cells – cell-based, 24 h, human, pilot screen (AID 572); details: SK-BR-3 viability, CellTiter-Glo luminescence, at 10 µM, stronger effect = lower value;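 note: compound exposure lasted between 18 and 24 h rather than exactly 24 h; 100% = carrier-treated control wells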
[4] = HUVEC growth inhibition – cell-based, human, primary screen (AID 575;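 active = viability at or below 30% in both replicate assays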;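 note: 100% = median of untreated cell wells with 0.1% DMSO on each plate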); details: HUVEC proliferation, CellTiter-Glo luminescence, 72 h; at 10 µM; stronger effect = lower value
Method in brief: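 Timing: 72 h treatment at 37 °C; material: HUVEC primary cells; technique: CellTiter-Glo luminescence measuring cellular ATP; controls: vehicle and MePR control wells; measure: percent of median DMSO-control luminescence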

[5] = H69AR cell proliferation blockers – human, duplicate replicates, primary screen (AID 580;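 active = viability at or under a set limit in both replicates, limit being median viability minus 3 SD, cut at about 48% in these data, passing the limit was not always enough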;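 note: 100% = mean luminescence of untreated wells and 0% = no signal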); details: H69AR lung tumor cells viability, ATP luminescence, 72 h; at 10 µM; stronger effect = lower value
[6] = MRP1 drug-resistance reversers in H69AR cells – cell-based, doxorubicin co-treatment, pilot screen (AID 601;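 active = viability loss from added drug above about 55%, and viability with drug at most 40%, in both replicates, limit read from the data, passing the limit was not always enough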); details: CellTiter-Glo, 72 h, at 10 µM; for differential viability (reversal): stronger effect = higher value
[7] = yeast transport mutant growth inhibition pilot in 384-well plates, post-Golgi transport modulator project (AID 636; in the data active = inhibition above about 31%); details: absorbance 615 nm, about 18 h, stronger effect = higher value
[8] = growth suppression of yeast trafficking mutant, preliminary HTS, modulators of trafficking downstream of Golgi apparatus project, 1536-format plate, OD 615 nm (AID 637; in the data active = inhibition above about 30%); details: yeast transport mutant growth, absorbance 615 nm, 18 h; stronger effect = higher value
[9] = H69AR cells + 2 uM doxorubicin, measured here: viability with 2 uM doxorubicin, stronger effect = lower value
[10] = H69AR cells, compound alone cytotoxicity

Structure (SMILES)	viability [1] [%]	Her2 level [2]	viability [3]	viability [4]	viability [5]	differential viability (reversal) ([6]; H69AR cells + 2 uM doxorubicin)	viability [6, 9] [%]	viability [6, 10] [%]	inhibition [7]	inhibition [8]
COCCN1CCN(c2c(C)c(C)nc3cc(-c4cccc(OC)c4)nn23)CC1	100	83.5% (inactive)	100% (inactive)	91.1% (inactive)	95.4% (inactive)	12.7% (inactive)	82.7	95.4	-5.45% (inactive)	-1.43% (inactive)
C/C(=C\c1cc(C(=O)O)c(C)o1)CO	102	126% (inactive)	102% (inactive)	108% (inactive)	89.1% (inactive)	-8.12% (inactive)	97.2	89.1	-5.13% (inactive)	-0.33% (inactive)
O=C(CSc1nc2ccccc2s1)N1CCN(C(=O)c2ccco2)CC1	86.5	97% (inactive)	86.5% (inactive)	79.8% (inactive)	104% (inactive)	9.76% (inactive)	94.6	104	-3.82% (inactive)	-5.17% (inactive)
Cc1nc(SCC(=O)Nc2ccccc2C(F)(F)F)c2c(=O)n(C)c(=O)n(C)c2n1	87	85% (inactive)	87% (inactive)	80.3% (inactive)	74% (inactive)	-2.32% (inactive)	76.3	74	-3.87% (inactive)	3.61% (inactive)
CCCCN(C)Cc1c(C)[nH]c2c(Cl)cccc2c1=O	84.5	87% (inactive)	84.5% (inactive)	96% (inactive)	90.6% (inactive)	13.7% (inactive)	76.9	90.6	-4.34% (inactive)	-2.06% (inactive)
CC(O)c1n(C)c(Cl)c[n+]1C (stereo not given)	114	95% (inactive)	114% (inactive)	109% (inactive)	103% (inactive)	-3.03% (inactive)	106	103	-0.66% (inactive)	6.39% (inactive)
O=C(CCN1C(=O)C2C3C=CC(C3)C2C1=O)NCCc1ccccc1Cl (stereo not given)	95	68.5% (inactive)	95% (inactive)	94.2% (inactive)	95.2% (inactive)	10.5% (inactive)	84.7	95.2	-6.49% (inactive)	-5.08% (inactive)
O=C(Nc1cccnc1)c1ccc2c(c1)C(=O)N(Cc1cccnc1)C2=O	96.5	99.5% (inactive)	96.5% (inactive)	103% (inactive)	102% (inactive)	7.77% (inactive)	94.7	102	-2.93% (inactive)	-1.64% (inactive)
COc1ccc(N(C(=O)c2ccco2)S(=O)(=O)c2cc(OC)ccc2OC)cc1	102	84.5% (inactive)	102% (inactive)	81% (inactive)	72.2% (inactive)	-25.7% (inactive)	97.9	72.2	-1.84% (inactive)	4.17% (inactive)
O=C(NCC1COCCO1)C1CCN(S(=O)(=O)c2ccccc2)CC1 (stereo not given)	90	119% (inactive)	90% (inactive)	106% (inactive)	109% (inactive)	10.3% (inactive)	99.2	109	1.2% (inactive)	-7.26% (inactive)
CC(C)Cn1c(CN2CCCCC2C)nc2c1c(=O)n(C)c(=O)n2C (stereo not given)	88.5	91.5% (inactive)	88.5% (inactive)	109% (inactive)	94.2% (inactive)	16.7% (inactive)	77.6	94.2	-5.73% (inactive)	-3.61% (inactive)
O=C(Nc1ccccc1)c1cccnc1N1CCOCC1	94	80% (inactive)	94% (inactive)	105% (inactive)	102% (inactive)	18.2% (inactive)	84.1	102	-0.92% (inactive)	-2.73% (inactive)
O=C(CN1C(=O)NC2(CCCCCC2)C1=O)N1CCC(Cc2ccccc2)CC1	87	94.5% (inactive)	87% (inactive)	77.2% (inactive)	86.7% (inactive)	-4.21% (inactive)	90.9	86.7	-5.33% (inactive)	2.46% (inactive)
Cc1cc(C(=O)O)ccc1-n1c(C)ccc1C	100	92% (inactive)	100% (inactive)	89.6% (inactive)	93.2% (inactive)	1.35% (inactive)	91.8	93.2	1.32% (inactive)	-4.52% (inactive)

— PubChem BioAssay
